Assay results from different studies.
Compare with care: the assays were run in different laboratories.
Observed: cell growth or viability

CC(C)C[C@H](NC(=O)[C@H](Cc1ccccc1)NC(=O)c1cnccn1)B(O)O
IC50 (KARPAS-299; ATP luminescence): 5.2 nM

COC(=O)c1c(C)ncn1CC(c1c[nH]c2ccc(C)cc12)c1c[nH]c2ccc(C)cc12
inhibition (HaCaT; MTS; 20 µM; 24 h): 12.2%

COc1cc(Nc2nccc(-c3cnn4nc(OC)ccc34)n2)cc(C(F)(F)F)c1
IC50 (HEC-1-A; ATP luminescence): 1000 nM

Cc1cc(C)cc(COc2cc3c(cc2OCc2cc(C)cc(C)c2)[C@H]2C[C@](O)(Cc4cn(Cc5cccnc5)nn4)C[C@H](C)N2CC3)c1
IC50 (ASPC1; MTT): 674 nM

COc1ccc(-c2ccc(-c3ccc(C(=N)N)nc3)s2)cc1
GI50 (SNB-19; SRB): 1720 nM

C=CS(=O)(=O)Nc1ccc(CCn2cc(C[C@@]3(O)C[C@@H]4c5cc(OCc6cc(C)cc(C)c6)c(OCc6cc(C)cc(C)c6)cc5CCN4[C@@H](C)C3)nn2)cc1
IC50 (ASPC1; MTT): 1880 nM

COC(=O)c1c(C)ncn1CC(c1c[nH]c2cc(Br)ccc12)c1c[nH]c2cc(Br)ccc12
inhibition (HaCaT; MTS; 20 µM; 24 h): 28.8%

C=CC(=O)N1CCC[C@@H](n2nc(-c3ccc(Oc4ccccc4)cc3)c3c(N)ncnc32)C1
GI50 (KU812; 48 h): 3080 nM

Cc1cc(C)cc(COc2cc3c(cc2OCc2cc(C)cc(C)c2)[C@H]2C[C@](O)(Cc4cn(Cc5cnccn5)nn4)C[C@H](C)N2CC3)c1
IC50 (ASPC1; MTT): 753 nM

Cc1cc(Nc2ncc(Cl)c(Nc3ccccc3S(=O)(=O)C(C)C)n2)c(OC(C)C)cc1C1CCNCC1
inhibition (KARPAS-299; MTT; 5 µg/mL; 72 h): 97.7%

COC(C)(C)CCC[C@](C)(O)[C@H]1CC[C@]2(C)[C@@H]1[C@H](O)C[C@@H]1[C@@]3(C)CC[C@H](O)C(C)(C)[C@@H]3CC[C@]12C
IC80 (NCI-H358; MTT; 72 h): 81700 nM

C=CC(=O)Nc1ccc(Cn2cc(C[C@@]3(O)C[C@@H]4c5cc(OCc6cc(C)cc(C)c6)c(OCc6cc(C)cc(C)c6)cc5CCN4[C@@H](C)C3)nn2)cc1
IC50 (ASPC1; MTT): 481 nM

CCOC(=O)c1cn(CC(c2cn(C)c3ccc(C)cc23)c2cn(C)c3ccc(C)cc23)c(C)c1C(=O)OC
inhibition (HaCaT; MTS; 20 µM; 24 h): 9.5%

C[C@@H](Oc1cc(-c2cnn(C3CCNCC3)c2)cnc1N)c1c(Cl)ccc(F)c1Cl
inhibition (KARPAS-299; MTT; 0.008 µg/mL; 72 h): 27.5%
